# Screening data from PubChem BioAssay.
# Many of the other results were omitted from the sample, so hits are more common in it than they were.
# PTEN del growth – suppresses growth of cells with PTEN deletion | HCT116 PTEN-null viability, CellTiter-Glo, 60 h; stronger effect = lower value | viability, % at 10 µM | 1.2% of 140,000 active | AID 827;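 active means viability at or below a set limit, 4 SD under the median of all tested compounds, cut at about 3.7% in these data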;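 further: PTEN knockout HCT116 line with beta catenin targeted HCT116 as companion control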
# Fibroblast inh – blocks proliferation of human lung fibroblasts; LL 47 human lung fibroblast viability, ATP luminescence; stronger effect = lower value; viability, % at 10 µM; 1.1% of 85,000 active; AID 719;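 active means viability at or below 50% in the single dose screen; inactive means viability above 50%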;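 further: compound exposure lasted 72 h before the ATP readout; 100% = median luminescence of untreated cell-only wells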
#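 Times – overnight cell rest, 72 h compound treatment at 37 °C · Test system – human lung fibroblast line LL 47, low passage · Amount – 1,150 cells in each well · Controls – cell-only wells, no compound · Doses – 0.1% DMSO in all compound wells · Measured by – CellTiter-Glo luminescence · Buffer or medium – IMEM plus 15% FBS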
# HUVEC inhibit – blocks proliferation of human endothelial cells | HUVEC proliferation, CellTiter-Glo luminescence, 72 h; stronger effect = lower value | viability, % at 10 µM (by protocol) | 1.1% of 86,000 active | AID 648;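 active means viability at or below 30%; inactive means viability above 30%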;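 further: 100% = median luminescence of DMSO-only cell control wells on each plate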
# HCT116 bCat-KO – beta-catenin-lacking colon tumor cell growth suppression | HCT116 beta-catenin knockout viability, CellTiter-Glo, 60 h; stronger effect = lower value | viability, % at 10 µM | 1.5% of 140,000 active | AID 818;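 active means viability at or under a set limit, the compound median less 4 SD, cut at about 6% in these data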;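 further: 0% = Hyamine 1622 control at 20 µM and 100% = untreated cell control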
# H69AR inhibit – growth inhibitors of human H69AR lung tumor cells; H69AR lung tumor viability, ATP luminescence, 72 h; stronger effect = lower value; 6% of 85,000 active; viability, % at 10 µM;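 active means viability at or below 40%; inactive means viability above 40%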;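 further: multidrug resistant small cell line overexpressing MRP-1 efflux transporter; 100% = mean luminescence of untreated control wells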
# The depositor's hits bear a star; · = not tested or not shown.
SMILES,PTEN del growth,Fibroblast inh,HUVEC inhibit,HCT116 bCat-KO,H69AR inhibit
Cc1ccccc1Oc1nc2c(C)cccn2c(=O)c1/C=C(\C#N)C(=O)Nc1c(C)n(C)n(-c2ccccc2)c1=O,86,·,·,81,·
CCCNc1nc(Nc2ccc(C)cc2)nc(N2CCCC2)n1,61,66,30,57,35*
CCCCOC(=O)CCn1c(=S)oc2ccccc21,92,104,97,104,87
N#C/C(=C(/O)COC(=O)c1ccc2c(c1)OCCO2)c1nc2ccccc2[nH]1,98,·,88,86,93
Cc1ccc(Cn2nnnc2CN2CCC(c3nc4ccc(Cl)cc4[nH]3)CC2)cc1,14,·,·,23,·
CCOC(=O)N1CCN(C(=O)c2ccc(Cl)c(S(=O)(=O)Nc3ccccc3)c2)CC1,91,104,95,94,32*
CCOc1cccc2cc(-c3nnc(NCc4ccco4)s3)c(=O)oc12,89,53,20*,82,3.7*
CC1=CC(C)(C)N2C(=O)C3(C(C#N)=C(N)Oc4cc(O)ccc43)c3c(C)c(C)cc1c32 (stereo not drawn),47,78,4.8*,62,4.4*
CCOc1ccc(N2CCn3c2nc2c3c(=O)n(CCc3ccccc3)c(=O)n2C)cc1,·,108,100,·,15*
CC1Cc2ccccc2N1C(=O)c1nn(C)cc1Br (stereo not drawn),90,·,·,94,·
Cc1ccccc1C(=O)NC1CCN(CC(=O)Nc2nccs2)CC1,110,94,98,97,16*
Cc1cc(N2CCCCC2)n2ncc(-c3ccc(Cl)cc3)c2n1,79,83,79,74,58
Cc1ccc2[nH]c3c(c2c1)CN(C(=O)CN1CCN(c2cccc(C)c2C)CC1)CC3,66,106,69,67,42
c1ccc(Cc2cc(-c3ccccc3)on2)cc1,88,96,106,76,102
CCCSc1cc(NCCOC(=O)CCC)c([N+](=O)[O-])c2nonc12,21,·,·,21,·
Cc1c(Br)c(C(F)(F)F)nn1CC(=O)NCc1ccccc1,85,·,·,89,·
Cc1cc(SCC(=O)N/N=C/c2ccc(O)cc2O)c(C)cc1Br,9,37*,35,9,26*
O=C(CCc1ccc(Oc2cc([N+](=O)[O-])cc([N+](=O)[O-])c2)cc1)N1CCCCCC1,81,·,·,89,·
Cc1ccc2c(c1)CCCN2C(=O)c1ccoc1C,86,103,85,87,34*
COC(=O)C1=C(C)OC(N)=C(C#N)C1c1ccccc1 (stereo not drawn),104,100,89,94,91
Cc1ccccc1C(=O)Nc1nnc(-c2ccc(F)cc2)o1,13,85,65,12,36*
O=C(Cc1sc(-c2ccccc2Cl)nc1-c1ccccc1)Nc1ccccc1,76,23*,66,69,45
CCc1nnc(NC(=O)CCC(=O)NC2CCCc3ccccc32)s1 (stereo not drawn),97,·,·,90,·
COc1ccc(Nc2nc(C(F)(F)F)nc(C)c2C#N)cc1,95,·,·,95,·
Cn1c2c(c(=O)n(C)c1=O)C(C(F)(F)F)(C(F)(F)F)N=C(c1ccc(Cl)cc1)N2,4,·,·,3.0*,·
SMILES,PTEN del growth,Fibroblast inh,HUVEC inhibit,HCT116 bCat-KO,H69AR inhibit
COCCCNC(=S)N1CCN(S(C)(=O)=O)CC1,95,·,·,106,·
O=C1COc2ccc(C(=O)CSc3nnnn3-c3ccccc3)cc2N1,97,102,103,101,103
COc1ccccc1NC(=O)C1=C(C)Nc2nnnn2C1c1cc(Br)ccc1OC (stereo not drawn),59,83,91,44,17*
COc1ccc(S(=O)(=O)CCC(=O)N(C)c2ccc(OC)cc2OC)cc1,0.4*,103,103,0.5*,94
Cc1ccc(CN2CCN(/N=C/c3ccc(C)s3)CC2)cc1,97,·,·,95,·
O=C(N1CCN(c2ccccc2F)CC1)C1(c2cccs2)CCOCC1,91,·,·,81,·
CCc1ccc(NC(=O)c2ccc3c(c2)C(=O)N(CCOC)C3Nc2ccc(CC)cc2)cc1 (stereo not drawn),80,·,·,61,·
Cc1cc(N2CCN(C(=O)c3ccco3)CC2)n2ncc(-c3ccccc3)c2n1,42,94,84,55,27*
COc1ccc2c(c1)O[C@H](c1ccc3c(c1)OCO3)[C@@H](OC(=O)N[C@H](C)C1CCCCC1)C2=O,1.2*,·,·,11,·
Cc1cccc(C)c1OCc1nnc(SCC(=O)Nc2nccs2)n1-c1ccccc1,85,87,62,81,20*
